Experimental data as given in ChEMBL document CHEMBL1128702, “Structure-activity relationships of the antimalarial agent artemisinin. 2. Effect of heteroatom substitution at O-11: synthesis and bioassay of N-alkyl-11-aza-9-desmethylartemisinins” (J Med Chem, 1995).

How the values were obtained:
Plasmodium falciparum [1] = assay: Relative potency was determined in vitro in paratized human whole blood against drug resistant strain of Plasmodium falciparum strain-Indochina(W-2)
Homo sapiens [2] = species on record: Homo sapiens; assay: Relative potency was determined in vitro in paratized human whole blood against […]strain of Plasmodium falciparum in WR(Walter Reed) army institute of research; type: functional
Homo sapiens [3] = species on record: Homo sapiens; assay: Relative potency was determined in vitro in paratized human whole blood against […]strain of Plasmodium falciparum in University of mississippi using parasite lactate dehydrogenase assay; type: functional
Outline: (§1)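 P. falciparum W-2 and D-6 tested at University of Mississippi by Makler parasite lactate dehydrogenase assay: pLDH reduces APAD to APADH (human RBC LDH does so only slowly); APADH detected colorimetrically via nitroblue tetrazolium reduction to blue formazan. Relative potencies derived as for the Walter Reed assay.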

Homo sapiens [4] = species on record: Homo sapiens; assay: Relative potency was determined in vitro in paratized human whole blood against chloroquine sensitive (D-6) strain of Plasmodium falciparum in University of mississippi using parasite lactate dehydrogenase assay; type: functional
Outline: as §1

[5] = Partition coefficient (logP); type: physicochemical; conditions: octanol/water
Outline: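 log P measured by literature procedures using standard values, also calculated with CLOGP; UV detection at 330 nm for ketone standards and 216 nm for artemisinin derivatives; samples run in triplicate.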

Plasmodium falciparum [6] = assay: Relative potency was determined in vitro in paratized human whole blood against drug resistant strain of Plasmodium falciparum strain-Sierra Leone(D-6)

| Compound | Relative potency (Plasmodium falciparum [1]) [%] | Relative potency (Homo sapiens [2]) [%] | Relative potency (Homo sapiens [3]) [%] | Relative potency (Homo sapiens [4]) [%] | logP [5] | Relative potency (Plasmodium falciparum [6]) [%] |
| --- | --- | --- | --- | --- | --- | --- |
| C[C@@H]1CC[C@H]2CC(=O)N(Cc3ccc(Cl)cc3)C3O[C@@]4(C)CC[C@@H]1[C@]32OO4 (stereo partly drawn) | 69 | 69 | 311 | 128 | 3.96 | 111 |
| C[C@@H]1CC[C@H]2CC(=O)N(CCCCCC(=O)O)C3O[C@@]4(C)CC[C@@H]1[C@]32OO4 (stereo partly drawn) | 2 |  |  |  |  | 12 |
| CCCN1C(=O)C[C@@H]2CC[C@@H](C)[C@@H]3CC[C@@]4(C)OO[C@@]23C1O4 (stereo partly drawn) | 111 |  |  |  | 2.61 | 75 |
| CC(C)CN1C(=O)C[C@@H]2CC[C@@H](C)[C@@H]3CC[C@@]4(C)OO[C@@]23C1O4 (stereo partly drawn) | 105 | 105 | 227 | 155 | 3.01 | 145 |
| CC(C)CCN1C(=O)C[C@@H]2CC[C@@H](C)[C@@H]3CC[C@@]4(C)OO[C@@]23C1O4 (stereo partly drawn) | 92 |  |  |  | 3.54 | 149 |
| C[C@@H]1CC[C@H]2CC(=O)N(CC(=O)O)C3O[C@@]4(C)CC[C@@H]1[C@]32OO4 (stereo partly drawn) |  |  |  |  | 1.69 | 6 |
| C[C@@H]1CC[C@H]2CC(=O)N(CCCc3ccccc3)C3O[C@@]4(C)CC[C@@H]1[C@]32OO4 (stereo partly drawn) | 105 | 105 | 281 | 147 | 4.03 | 205 |
| C[C@@H]1CC[C@H]2[C@@H](C)C(=O)O[C@@H]3O[C@@]4(C)CC[C@@H]1[C@]32OO4 [ARTEMISININ] | 100 |  |  |  |  | 100 |
| C[C@@H]1CC[C@H]2CC(=O)N(CCN(C)C)C3O[C@@]4(C)CC[C@@H]1[C@]32OO4 (stereo partly drawn) |  |  |  |  |  | 37 |
| C[C@@H]1CC[C@H]2CC(=O)N(Cc3ccccc3)C3O[C@@]4(C)CC[C@@H]1[C@]32OO4 (stereo partly drawn) | 217 | 217 | 252 | 146 |  | 189 |
| CCCCCN1C(=O)C[C@@H]2CC[C@@H](C)[C@@H]3CC[C@@]4(C)OO[C@@]23C1O4 (stereo partly drawn) | 63 |  |  |  | 3.67 | 110 |
| C[C@@H]1CC[C@H]2CC(=O)N(CCc3ccccc3)C3O[C@@]4(C)CC[C@@H]1[C@]32OO4 (stereo partly drawn) | 143 | 143 | 204 | 187 | 3.5 | 197 |
| C[C@@H]1CC[C@H]2CC(=O)N(C)C3O[C@@]4(C)CC[C@@H]1[C@]32OO4 (stereo partly drawn) | 500 |  |  |  | 1.55 | 213 |
